Key:
calpain = test: Inhibition of calpain; type: biochemical; conditions: data not shown
[1] = target: purified bovine cathepsin B (Bos taurus, UniProt P07688); test: Inhibition of cathepsin B, fluorogenic substrate assay; type: biochemical
Method in brief: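 Pre-incubated 10 min at room temperature with increasing inhibitor concentrations, then Z-Leu-Arg-AMC added (0.25 mM final) at 30°C. Linear hydrolysis rate read for 20 min (ex 365/em 450 nm). Triplicates, mean ± SEM. IC50 from activity loss.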

inhibition of cathepsin B (in words) [1]: targets also cathepsin B
Structure (SMILES): CC(C)C[C@H](NC(=O)N1CCOCC1)C(=O)N[C@H](/C=C/S(=O)(=O)c1ccccc1)CCc1ccccc1 [LHVS, Morpholinurea-leucine-homophenylalanine-vinylsulfone-phenyl, reference compound]
inhibition of calpain (in words) (calpain): targets
